The text below walks through data of ChEMBL document CHEMBL1137716, “Novel modifications in the series of O-(2-phthalimidoethyl)-N-substituted thiocarbamates and their ring-opened congeners as non-nucleoside HIV-1 reverse transcriptase inhibitors” (Eur J Med Chem, 2009).

Series [1] concerns Human immunodeficiency virus 1. Kind of series: Antiviral activity against wild type HIV1 3B in human MT4 cells assessed as protection against viral induced cytopathogenicity by MTT assay. It is filed as functional, organism-based. The conditions noted are these: Human immunodeficiency virus 1, 3B. In a few lines: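 MT-4 cells infected with HIV-1; 50% protection from virus-induced cytopathogenicity read by MTT method; EC50 in micromolar; mean of three separate experiments, triplicate samples varying under 10%.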

Series [2] is described as follows: Cytotoxicity against mock-infected human MT4 cells by MTT assay. It is filed as cell-based. In a few lines: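 Mock-infected MT-4 cells, tested in parallel with the antiviral assay; viability read by MTT method; CC50 is the concentration lowering viability by 50%; mean of three separate experiments, triplicate variation under 10%.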
On the technique in general: Tetrazolium dyes change colour on reduction, which living cells bring about.

Series [3] deals with Human immunodeficiency virus 1. Put plainly: Antiviral activity against HIV1 3B Y181C/K103N double mutant in human MT4 cells assessed as protection against viral induced cytopathogenicity by MTT assay. The series is classed as functional, organism-based. In short, it runs like this:
(§1)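 MT-4 cells infected with HIV-1 carrying the NNRTI-resistance mutation were assayed for protection from virus-induced cytopathogenicity, read out as cell viability by MTT. EC50 is the compound concentration giving 50% protection. Values are means of three separate experiments, with variation among triplicate samples under 10%. Efavirenz served as the reference.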
For orientation: Protection from cytopathic effect is a common read-out in antiviral testing.

A short description of series [4]: Selectivity index, ratio of CC50 for human MT4 cells to EC50 for HIV1 3B. It is filed as toxicity, cell-based. The conditions noted are these: read-out: Ratio CC50/EC50. In short, it runs like this: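 Ratio of CC50 in mock-infected MT-4 cells to EC50 for protection from HIV-1 cytopathogenicity, both read by MTT method.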
In series [5] the test system is Human immunodeficiency virus 1. Put plainly: Antiviral activity against HIV1 3B Y181C resistant mutant in human MT4 cells assessed as protection against viral induced cytopathogenicity by MTT assay. The series is classed as functional, organism-based. The following applies: Human immunodeficiency virus 1, 3B. In short, it runs like this:
as §1

In series [6] the test system is Human immunodeficiency virus 1. Put plainly: Antiviral activity against HIV1 3B K103R resistant mutant in human MT4 cells assessed as protection against viral induced cytopathogenicity by MTT assay. The conditions noted are these: Human immunodeficiency virus 1, 3B.

Activity calls are given as the source filed them. The rule behind the calls is not given here.

As usually defined, the EC50 is the concentration giving half of the maximal effect. As usually defined, the CC50 is the concentration giving 50% cytotoxicity. A higher CC50 goes with lower toxicity to the cells.

For `C[C@H](COC(=S)Nc1ccc(Cl)cc1)N1C(=O)c2ccccc2C1=O`, the EC50 worked out at 0.01 µM in series [1], 1.3 µM in series [5] and 4.8 µM in series [6]. The molecule also displayed a CC50 in series [2] of 48 µM. The result in series [3] was inactive. For the same molecule, the selectivity ratio in series [4] was 4800.

Turning to `Cc1ccc2c(c1)C(=O)N(C(C)COC(=S)Nc1ccc(Cl)cc1)C2=O` (racemic), the EC50 in series [1] was found to be 0.06 µM; in series [5], 4 µM. This molecule also registered a CC50 in series [2] of 34 µM. For the same molecule, the outcome in series [3] was inactive. In addition, the selectivity ratio in series [4] is 567.

In the case of `Cc1ccc2c(c1)C(=O)N(CCOC(=S)Nc1ccc(F)cc1)C2=O`, the EC50 in series [1] is 0.03 µM; in series [5] it was 68 µM. For the same molecule, it took 100 µM to reach half-maximal cytotoxicity in series [2] (CC50). In series [3], the outcome was inactive. For the same molecule, in series [4], the selectivity ratio is 3330.

Consider `O=C1Nc2ccc(Cl)cc2[C@@](C#CC2CC2)(C(F)(F)F)O1` [EFAVIRENZ], for which, in series [5], the EC50 amounted to 0.02 µM.

Turning to `Cc1ccc2c(c1)C(=O)N(CCOC(=S)Nc1ccc(C#N)cc1)C2=O`, the EC50 in series [1] was 0.01 µM; in series [5], 4.5 µM. Half-maximal cytotoxicity in series [2] (CC50) was put at 57 µM. For the same molecule, the outcome in series [3] was inactive. Moreover, the selectivity ratio in series [4] was 5700.

`Cc1ccc2c(c1)C(=O)N(CCOC(=S)Nc1ccc(Cl)c([N+](=O)[O-])c1)C2=O`: the EC50 in series [1] came to 0.05 µM; in series [5] it was 30 µM. In addition, the CC50 in series [2] was greater than 100 µM. The result in series [3] was inactive. The selectivity ratio in series [4] is greater than 2000.

Turning to `O=C1c2ccccc2C(=O)N1CCOC(=S)Nc1ccc(Cl)c([N+](=O)[O-])c1`, the EC50 came out at 0.05 µM in series [1] and 2.8 µM in series [5]. Besides, the CC50 in series [2] was greater than 100 µM. Also, the outcome in series [3] was inactive. In addition, the selectivity ratio in series [4] is greater than 2000.

As for `CCc1ccc(NC(=S)OCCN2C(=O)c3ccc(C)cc3C2=O)cc1`, the values for the EC50 in series [1] and in series [5] were 0.02 µM and 16 µM, respectively. The same molecule displayed a CC50 in series [2] of 43 µM. Further, in series [3], the outcome was inactive. For the same molecule, the selectivity ratio in series [4] stood at 2150.

On to `S=C(NCCc1ccccn1)Nc1ccc(Br)cn1` [TROVIRDINE], for which the EC50 came out at 0.02 µM in series [1] and 15 µM in series [5]. Besides, the selectivity ratio in series [4] was found to be 3000.

As to `COc1ccc(NC(=S)OCCN2C(=O)c3ccc(C)cc3C2=O)cc1`, the results for the EC50 in series [1] and in series [5] were 0.03 µM and 44 µM, respectively. This molecule returned a CC50 in series [2] greater than 100 µM. In addition, the outcome in series [3] was inactive. Further, the selectivity ratio in series [4] was greater than 3330.

On to `Cc1ccc(NC(=S)OC[C@@H](C)N2C(=O)c3ccccc3C2=O)cc1`, for which the EC50 in series [1] stood at 0.07 µM; in series [5], 9 µM. The CC50 in series [2] stood at 76 µM. In addition, in series [3], the result was inactive. Besides, the selectivity ratio in series [4] came out at 1090.

Regarding `Cc1ccc2c(c1)C(=O)N(CCOC(=S)Nc1ccc(I)cc1)C2=O`, the EC50 is 0.01 µM in series [1] and 9 µM in series [5]. The molecule further came in with a CC50 in series [2] of 89 µM. The outcome in series [3] was inactive. For the same molecule, the selectivity ratio in series [4] amounted to 8900.

On to `Cc1ccc2c(c1)C(=O)N(CCOC(=S)Nc1ccc(Cl)c(C(F)(F)F)c1)C2=O`, for which, in series [1], the EC50 turned out to be 2.4 µM. The CC50 in series [2] came out at 43 µM. Moreover, in series [3], the outcome was inactive. For the same molecule, the selectivity ratio in series [4] came to 17.9.

Turning to `Cc1ccc(NC(=S)OC[C@H](C)NC(=O)c2ccccc2C(=O)O)cc1`, the EC50 in series [1] turned out to be 13.8 µM. Further, the CC50 in series [2] was greater than 100 µM. Moreover, the outcome in series [3] was inactive. In series [4], the selectivity ratio was greater than 7.2.

For `CC(C)(C)CC(C)(C)NC(=S)OCCN1C(=O)c2ccccc2C1=O`, in series [1], the EC50 turned out to be 60 µM. The 50% cytotoxic concentration (CC50) in series [2] is greater than 100 µM. Further, the result in series [3] was inactive. For the same molecule, the selectivity ratio in series [4] is greater than 1.7.

As for `Cc1ccc(NC(=S)OCC(C)N2C(=O)c3ccc(C)cc3C2=O)cc1` (racemic), the EC50 stood at 0.1 µM in series [1] and 12 µM in series [5]. The CC50 in series [2] was found to be 41 µM. For the same molecule, the result in series [3] was inactive. The selectivity ratio in series [4] stood at 410.

Consider `CC(=O)c1ccc(NC(=S)OCCN2C(=O)c3ccc(C)cc3C2=O)cc1`, for which the EC50 in series [1] was 0.07 µM. The cytotoxic concentration (CC50) in series [2] is greater than 100 µM. In addition, the result in series [3] was inactive. Besides, the selectivity ratio in series [4] was greater than 1430.

As for `O=C(O)c1ccccc1C(=O)NCCOC(=S)Nc1c(F)cc(F)cc1F`, the EC50 in series [1] was found to be 7.2 µM. Also, the CC50 in series [2] is greater than 100 µM. Besides, the outcome in series [3] was inactive. The selectivity ratio in series [4] is greater than 13.9.

For `C[C@H](COC(=S)Nc1ccc(Cl)cc1)NC(=O)c1ccccc1C(=O)O`, the EC50 in series [1] is 0.3 µM; in series [5] it was 18 µM. Further, in series [2], the 50% cytotoxic concentration (CC50) is greater than 100 µM. Moreover, in series [3], the result was inactive. The selectivity ratio in series [4] was greater than 333.
